Reference: ChEMBL document CHEMBL5303300, “EUbOPEN Chemogenomics Library - Multiplex” (2023)
Values joined by “and” are separate entries in the source; they are usually repeats but may differ in a detail not shown here. Identical values can stand only once.

Test system: Fibroblast
Test: Multiplex assay against human fibroblast
Format: toxicity, cell-based
Details: number of replicates 2
Procedure, shortened: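 Imaging took place on a CQ1 microscope at 37°C and 5% CO2 once compound had been added to live cells stained at seeding with Hoechst33342, BioTracker Green Microtubule Cytoskeleton Dye, MitoTracker Red and Annexin V Alexa Fluor 680. CellPathfinder machine-learning gating classed cells as Hoechst high-intensity objects or normal cells, classed normal cells as having healthy, pyknosed or fragmented nuclei, and classed pyknosed cells as mitotic or apoptotic. Tubulin, mitochondrial-mass and membrane-permeability phenotypes are per cents of the healthy-nucleus cells.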

[1] = 12 h, 1 µM, compound concentration 1 uM
[2] = 12 h, 10 µM, compound concentration 10 uM
[3] = 24 h, 1 µM, compound concentration 1 uM
[4] = 24 h, 10 µM, compound concentration 10 uM
[5] = 48 h, 1 µM, compound concentration 1 uM
[6] = 48 h, 10 µM, compound concentration 10 uM

Cc1cc(NC(=O)c2cccc(NC(=O)/C=C/CN(C)C)c2)ccc1Nc1nccc(-c2cccnc2)n1
Population Apoptotic (%) [1]: 39% and 33%
Population Fragmented Nuclei (%) [1]: 12% and 17%
Population Healthy Nuclei (%) [1]: 63% and 56%
Population Hoechst High Intensity Objects (%) [1]: 0%
Population Membrane Permeable-Phenotype (%) [1]: 9% and 11%
Population Mitochondria Different-Phenotype (%) [1]: 0% and 1%
Population Mitotic Cells (%) [1]: 60% and 66%
Population Normal (%) [1]: 100%
Population Pyknosed Nuclei (%) [1]: 24% and 25%
Population Tubulin-Different-Phenotype (%) [1]: 18% and 11%
Total Cell Count [1]: 190 and 197
Population Apoptotic (%) [2]: 48% and 33%
Population Fragmented Nuclei (%) [2]: 4% and 10%
Population Healthy Nuclei (%) [2]: 53% and 56%
Population Hoechst High Intensity Objects (%) [2]: 0%
Population Membrane Permeable-Phenotype (%) [2]: 7% and 14%
Population Mitochondria Different-Phenotype (%) [2]: 8% and 2%
Population Mitotic Cells (%) [2]: 51% and 66%
Population Normal (%) [2]: 100% and 99%
Population Pyknosed Nuclei (%) [2]: 41% and 33%
Population Tubulin-Different-Phenotype (%) [2]: 77% and 50%
Total Cell Count [2]: 130 and 219
Population Apoptotic (%) [3]: 47% and 40%
Population Fragmented Nuclei (%) [3]: 22% and 24%
Population Healthy Nuclei (%) [3]: 54% and 52%
Population Hoechst High Intensity Objects (%) [3]: 0%
Population Membrane Permeable-Phenotype (%) [3]: 5% and 3%
Population Mitochondria Different-Phenotype (%) [3]: 0% and 2%
Population Mitotic Cells (%) [3]: 52% and 59%
Population Normal (%) [3]: 100%
Population Pyknosed Nuclei (%) [3]: 23%
Population Tubulin-Different-Phenotype (%) [3]: 21% and 13%
Total Cell Count [3]: 230 and 222
Population Apoptotic (%) [4]: 53% and 39%
Population Fragmented Nuclei (%) [4]: 11%
Population Healthy Nuclei (%) [4]: 36% and 51%
Population Hoechst High Intensity Objects (%) [4]: 0%
Population Membrane Permeable-Phenotype (%) [4]: 6% and 7%
Population Mitochondria Different-Phenotype (%) [4]: 18% and 13%
Population Mitotic Cells (%) [4]: 46% and 60%
Population Normal (%) [4]: 99%
Population Pyknosed Nuclei (%) [4]: 51% and 36%
Population Tubulin-Different-Phenotype (%) [4]: 81% and 63%
Total Cell Count [4]: 118 and 221
Population Apoptotic (%) [5]: 68% and 75%
Population Fragmented Nuclei (%) [5]: 24% and 29%
Population Healthy Nuclei (%) [5]: 62% and 60%
Population Hoechst High Intensity Objects (%) [5]: 0%
Population Membrane Permeable-Phenotype (%) [5]: 6% and 4%
Population Mitochondria Different-Phenotype (%) [5]: 1% and 0%
Population Mitotic Cells (%) [5]: 31% and 25%
Population Normal (%) [5]: 100% and 99%
Population Pyknosed Nuclei (%) [5]: 13% and 10%
Population Tubulin-Different-Phenotype (%) [5]: 23% and 29%
Total Cell Count [5]: 237 and 239
Population Apoptotic (%) [6]: 82% and 60%
Population Fragmented Nuclei (%) [6]: 14%
Population Healthy Nuclei (%) [6]: 30% and 39%
Population Hoechst High Intensity Objects (%) [6]: 0%
Population Membrane Permeable-Phenotype (%) [6]: 19% and 12%
Population Mitochondria Different-Phenotype (%) [6]: 22% and 15%
Population Mitotic Cells (%) [6]: 17% and 39%
Population Normal (%) [6]: 100% and 99%
Population Pyknosed Nuclei (%) [6]: 54% and 45%
Population Tubulin-Different-Phenotype (%) [6]: 80% and 78%
Total Cell Count [6]: 117 and 218

CN(C)[C@H]1CC[C@H](Nc2ncc3ncnc(Nc4ccc(F)c(Cl)c4)c3n2)CC1
Population Apoptotic (%) [1]: 68% and 45%
Population Fragmented Nuclei (%) [1]: 26% and 29%
Population Healthy Nuclei (%) [1]: 54% and 50%
Population Hoechst High Intensity Objects (%) [1]: 1% and 0%
Population Membrane Permeable-Phenotype (%) [1]: 4% and 9%
Population Mitochondria Different-Phenotype (%) [1]: 1%
Population Mitotic Cells (%) [1]: 31% and 55%
Population Normal (%) [1]: 98% and 99%
Population Pyknosed Nuclei (%) [1]: 18% and 19%
Population Tubulin-Different-Phenotype (%) [1]: 16% and 11%
Total Cell Count [1]: 309 and 205
Population Apoptotic (%) [2]: 31% and 27%
Population Fragmented Nuclei (%) [2]: 30% and 24%
Population Healthy Nuclei (%) [2]: 45% and 51%
Population Hoechst High Intensity Objects (%) [2]: 18% and 10%
Population Membrane Permeable-Phenotype (%) [2]: 2% and 3%
Population Mitochondria Different-Phenotype (%) [2]: 0%
Population Mitotic Cells (%) [2]: 68% and 72%
Population Normal (%) [2]: 81% and 89%
Population Pyknosed Nuclei (%) [2]: 24% and 23%
Population Tubulin-Different-Phenotype (%) [2]: 4% and 3%
Total Cell Count [2]: 681 and 574
Population Apoptotic (%) [3]: 54% and 67%
Population Fragmented Nuclei (%) [3]: 28% and 20%
Population Healthy Nuclei (%) [3]: 48% and 63%
Population Hoechst High Intensity Objects (%) [3]: 0%
Population Membrane Permeable-Phenotype (%) [3]: 3% and 6%
Population Mitochondria Different-Phenotype (%) [3]: 1% and 2%
Population Mitotic Cells (%) [3]: 45% and 32%
Population Normal (%) [3]: 100% and 99%
Population Pyknosed Nuclei (%) [3]: 23% and 16%
Population Tubulin-Different-Phenotype (%) [3]: 11% and 13%
Total Cell Count [3]: 208 and 288
Population Apoptotic (%) [4]: 18% and 27%
Population Fragmented Nuclei (%) [4]: 27% and 28%
Population Healthy Nuclei (%) [4]: 44% and 47%
Population Hoechst High Intensity Objects (%) [4]: 19% and 27%
Population Membrane Permeable-Phenotype (%) [4]: 6% and 3%
Population Mitochondria Different-Phenotype (%) [4]: 0% and 1%
Population Mitotic Cells (%) [4]: 81% and 72%
Population Normal (%) [4]: 80% and 72%
Population Pyknosed Nuclei (%) [4]: 27% and 24%
Population Tubulin-Different-Phenotype (%) [4]: 5% and 4%
Total Cell Count [4]: 464 and 636
Population Apoptotic (%) [5]: 68% and 56%
Population Fragmented Nuclei (%) [5]: 22% and 32%
Population Healthy Nuclei (%) [5]: 61% and 50%
Population Hoechst High Intensity Objects (%) [5]: 2% and 0%
Population Membrane Permeable-Phenotype (%) [5]: 7% and 9%
Population Mitochondria Different-Phenotype (%) [5]: 0%
Population Mitotic Cells (%) [5]: 31% and 43%
Population Normal (%) [5]: 97% and 99%
Population Pyknosed Nuclei (%) [5]: 15% and 17%
Population Tubulin-Different-Phenotype (%) [5]: 10% and 6%
Total Cell Count [5]: 264 and 218
Population Apoptotic (%) [6]: 20% and 21%
Population Fragmented Nuclei (%) [6]: 31% and 34%
Population Healthy Nuclei (%) [6]: 38% and 37%
Population Hoechst High Intensity Objects (%) [6]: 22% and 26%
Population Membrane Permeable-Phenotype (%) [6]: 5% and 1%
Population Mitochondria Different-Phenotype (%) [6]: 0%
Population Mitotic Cells (%) [6]: 79% and 78%
Population Normal (%) [6]: 77% and 73%
Population Pyknosed Nuclei (%) [6]: 30% and 27%
Population Tubulin-Different-Phenotype (%) [6]: 5% and 2%
Total Cell Count [6]: 527 and 613
